Laboratory results as given in ChEMBL document CHEMBL1649212, “AI-2/LuxS is involved in increased biofilm formation by Streptococcus intermedius in the presence of antibiotics” (2009).
Activity calls are given as the source filed them. No cut-off for these calls is given here.

Columns and labels:
[1] = system: Streptococcus intermedius; test: Antimicrobial activity against Streptococcus intermedius SI006 biofilm harboring luxS mutant gene assessed as biofilm bacterial count at 0.10 ug/ml (Rvb =310.8 +/- 17.10 10^5 CFU/ml); assay type: functional
[2] = system: Streptococcus intermedius; test: Antimicrobial activity against Streptococcus intermedius NCTC 11324 biofilm assessed as biofilm bacterial count at 0.07 ug/ml (Rvb =402.9 +/- 26.88 10^5 CFU/ml); assay type: functional
[3] = system: Streptococcus intermedius; test: Antimicrobial activity against Streptococcus intermedius SI006 planktonic cells harboring luxS mutant gene assessed as bacterial count at 0.15 ug/ml (Rvb =757.5 +/- 80.14 10^8 CFU/ml); assay type: functional
[4] = system: Streptococcus intermedius; test: Antimicrobial activity against Streptococcus intermedius SI006 planktonic cells harboring luxS mutant gene assessed as bacterial count at 0.10 ug/ml (Rvb =757.5 +/- 80.14 10^8 CFU/ml); assay type: functional
[5] = system: Streptococcus intermedius; test: Antimicrobial activity against Streptococcus intermedius SI006 planktonic cells harboring luxS mutant gene assessed as bacterial count at 0.12 ug/ml in presence of 0.8 nM autoinducer 4,5-dihydroxy-2,3-pentanedione (Rvb =790.8 +/- 90.09 10^8 CFU/ml); assay type: functional
[6] = system: Streptococcus intermedius; test: Antimicrobial activity against Streptococcus intermedius SI006 planktonic cells harboring luxS mutant gene assessed as bacterial count at 0.10 ug/ml in presence of 0.8 nM autoinducer 4,5-dihydroxy-2,3-pentanedione (Rvb =790.8 +/- 90.09 10^8 CFU/ml); assay type: functional
[7] = system: Streptococcus intermedius; test: Antimicrobial activity against Streptococcus intermedius SI006 planktonic cells harboring luxS mutant gene assessed as bacterial count at 0.08 ug/ml (Rvb =757.5 +/- 80.14 10^8 CFU/ml); assay type: functional
[8] = system: Streptococcus intermedius; test: Antimicrobial activity against Streptococcus intermedius SI006 biofilm harboring luxS mutant gene assessed as biofilm bacterial count at 0.07 ug/ml in presence of 0.8 nM autoinducer 4,5-dihydroxy-2,3-pentanedione (Rvb =413.7 +/- 24.47 10^5 CFU/ml); assay type: functional
[9] = system: Streptococcus intermedius; test: Antimicrobial activity against Streptococcus intermedius SI006 biofilm harboring luxS mutant gene assessed as biofilm bacterial count at 0.05 ug/ml (Rvb =310.8 +/- 17.10 10^5 CFU/ml); assay type: functional
[10] = system: Streptococcus intermedius; test: Antimicrobial activity against Streptococcus intermedius SI006 planktonic cells harboring luxS mutant gene assessed as bacterial count at 0.08 ug/ml in presence of 0.8 nM autoinducer 4,5-dihydroxy-2,3-pentanedione (Rvb =790.8 +/- 90.09 10^8 CFU/ml); assay type: functional
[11] = system: Streptococcus intermedius; test: Antimicrobial activity against Streptococcus intermedius NCTC 11324 assessed as biofilm formation at 0.05 to 0.10 ug/ml; assay type: functional, organism-based
Method in brief: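 Wild-type NCTC 11324 was grown overnight in TSB and inoculated into TSB with ampicillin (0.02 to 0.10 μg/ml), ciprofloxacin (0.10 to 0.28 μg/ml) or tetracycline (0.05 to 0.30 μg/ml), added at time zero. Wells held plastic coverslips and were incubated 12 h at 37°C in 5% CO2 aerobic air. Biofilm was measured as described previously. Experiments were done three times in three parallels.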

[12] = system: Streptococcus intermedius; test: Antimicrobial activity against Streptococcus intermedius NCTC 11324 biofilm assessed as biofilm bacterial count at 0.10 ug/ml (Rvb =402.9 +/- 26.88 10^5 CFU/ml); assay type: functional
[13] = system: Streptococcus intermedius; test: Antimicrobial activity against Streptococcus intermedius SI006 biofilm harboring luxS mutant gene assessed as biofilm bacterial count at 0.10 ug/ml in presence of 0.8 nM autoinducer 4,5-dihydroxy-2,3-pentanedione (Rvb =413.7 +/- 24.47 10^5 CFU/ml); assay type: functional
[14] = system: Streptococcus intermedius; test: Antimicrobial activity against Streptococcus intermedius NCTC 11324 planktonic cells assessed as bacterial count at 0.15 ug/ml (Rvb =791.7 +/- 44.10 10^8 CFU/ml); assay type: functional
Method in brief: (§1)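 Planktonic wild-type cells were inoculated at ≈4 × 10^5 CFU/ml in TSB in ultra-low-binding plates. Media were without or with ampicillin (0.02 to 0.14 μg/ml), ciprofloxacin (0.10 to 0.35 μg/ml) or tetracycline (0.03 to 0.20 μg/ml). After 12 h at 37°C in 5% CO2 aerobic air, CFU were counted, run in parallel with the BacTiter-Glo ATP assay. Experiments were done three times in two parallels.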

[15] = system: Streptococcus intermedius; test: Antimicrobial activity against Streptococcus intermedius NCTC 11324 planktonic cells assessed as bacterial count at 0.10 ug/ml (Rvb =791.7 +/- 44.10 10^8 CFU/ml); assay type: functional; method in brief: as §1
[16] = system: Streptococcus intermedius; test: Antimicrobial activity against Streptococcus intermedius SI006 biofilm harboring luxS mutant gene assessed as biofilm bacterial count at 0.05 ug/ml in presence of 0.8 nM autoinducer 4,5-dihydroxy-2,3-pentanedione (Rvb =413.7 +/- 24.47 10^5 CFU/ml); assay type: functional
[17] = system: Streptococcus intermedius; test: Antimicrobial activity against Streptococcus intermedius NCTC 11324 assessed as growth inhibition at 0.7 ug/ml; assay type: functional
Method in brief: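 Broth microdilution MIC in ultra-low-binding 96-well plates, inoculum ≈4 × 10^5. Growth was read at 595 nm, and the MIC was taken as the lowest antibiotic concentration inhibiting growth.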

[18] = system: Streptococcus intermedius; test: Antimicrobial activity against Streptococcus intermedius SI006 biofilm harboring luxS mutant gene assessed as biofilm bacterial count at 0.07 ug/ml (Rvb =310.8 +/- 17.10 10^5 CFU/ml); assay type: functional
[19] = system: Streptococcus intermedius; test: Antimicrobial activity against Streptococcus intermedius SI006 planktonic cells harboring luxS mutant gene assessed as bacterial count at 0.15 ug/ml in presence of 0.8 nM autoinducer 4,5-dihydroxy-2,3-pentanedione (Rvb =790.8 +/- 90.09 10^8 CFU/ml); assay type: functional
[20] = system: Streptococcus intermedius; test: Antimicrobial activity against Streptococcus intermedius NCTC 11324 biofilm assessed as biofilm bacterial count at 0.05 ug/ml (Rvb =402.9 +/- 26.88 10^5 CFU/ml); assay type: functional
[21] = system: Streptococcus intermedius; test: Antimicrobial activity against Streptococcus intermedius SI006 planktonic cells harboring luxS mutant gene assessed as bacterial count at 0.12 ug/ml (Rvb =757.5 +/- 80.14 10^8 CFU/ml); assay type: functional
[22] = system: Streptococcus intermedius; test: Antimicrobial activity against Streptococcus intermedius NCTC 11324 planktonic cells assessed as bacterial count at 0.12 ug/ml (Rvb =791.7 +/- 44.10 10^8 CFU/ml); assay type: functional; method in brief: as §1
[23] = system: Streptococcus intermedius; test: Antimicrobial activity against Streptococcus intermedius NCTC 11324 planktonic cells assessed as bacterial count at 0.08 ug/ml (Rvb =791.7 +/- 44.10 10^8 CFU/ml); assay type: functional; method in brief: as §1

With `CN(C)[C@@H]1C(O)=C(C(N)=O)C(=O)[C@@]2(O)C(O)=C3C(=O)c4c(O)cccc4[C@@](C)(O)[C@H]3C[C@@H]12` [TETRACYCLINE] the CFU [1] was 108.8 ×10⁵ /ml, the CFU [2] was 637.1 ×10⁵ /ml and the CFU [3] was 2 ×10⁸ /ml. For the same compound, the CFU [4] was 5.7 ×10⁸ /ml, the CFU [5] was 16.3 ×10⁸ /ml and the CFU [6] was 25.2 ×10⁸ /ml. It also gave a CFU [7] of 11.2 ×10⁸ /ml, a CFU [8] of 253.1 ×10⁵ /ml and a CFU [9] of 333 ×10⁵ /ml. For the same compound, the CFU [10] was 38.4 ×10⁸ /ml, the Activity [11] was “inactive” and the CFU [12] was 610.5 ×10⁵ /ml. It also gave a CFU [13] of 486.2 ×10⁵ /ml, a CFU [14] of 24.2 ×10⁸ /ml and a CFU [15] of 44.5 ×10⁸ /ml. For the same compound, the CFU [16] was 333 ×10⁵ /ml, the Activity [17] was 0.7 µg/mL and the CFU [18] was 253.1 ×10⁵ /ml. The CFU [19] was 10.1 ×10⁸ /ml, the CFU [20] was 779.2 ×10⁵ /ml and the CFU [21] was 3 ×10⁸ /ml. It also gave a CFU [22] of 32 ×10⁸ /ml and a CFU [23] of 61.9 ×10⁸ /ml.
